Reference: ChEMBL document CHEMBL4422648, “Synthesis, biological evaluation and mode of action studies of novel amidinourea inhibitors of hepatitis C virus (HCV)” (Bioorg Med Chem Lett, 2019)
pIC50: −log10 of the molar value. The source made the active and inactive calls. The calls are words filed in the database; no cut-off is given here.

How the values were obtained:
Huh-7 = assay: Cytotoxicity against human HuH7 cells at 10 uM after 24 hrs by WST-1 assay; assay type: cell-based; conditions: huh-7, 24 h
Method in brief: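 Huh7 cells were incubated 24 h with 10 µM of each compound before cell viability was assessed.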

Hepatitis C virus [1] = assay: Antiviral activity against HCV sub-genomic replicon infected in human Huh7 cells at 10 uM added immediately with viral infection and measured after 24 hrs by bright-glo luciferase reporter gene assay relative to control; assay type: functional
Method in brief: (§1)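 Huh7 cells were electroporated with HCV subgenomic replicon RNA. Compound at 10 µM was added either immediately at seeding or after 24 h to let replication establish. Luciferase was measured after 24 h of treatment.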

Hepatitis C virus [2] = assay: Antiviral activity against HCV pseudo-particle infected in human HuH7 cells assessed as inhibition of HCV pseudo particles entry at 10 uM preincubated for 1 hr followed by viral infection and measured after 72 hrs by bright-glo luciferase reporter gene assay; assay type: functional, organism-based; conditions: Hepacivirus hominis
Method in brief: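 Huh7 cells were pretreated with 10 µM compound for 1 h. They were then infected with HCV pseudo-particles for 3 h in the compound's presence. Entry was detected 72 h post infection; bafilomycin served as the positive control.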

[3] = Cytotoxicity against human Huh7-J20 cells infected with HCV sub-genomic replicon assessed as reduction in cell viability up to 30 uM after 24 hrs by WST-1 assay; assay type: cell-based
Method in brief: (§2)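 Subgenomic replicon RNA was electroporated into cells, which were exposed for 24 h to a dose range from 30 µM in 1:3 dilutions. Replication was read by luciferase, with cell viability measured alongside.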

Hepatitis C virus [4] = assay: Antiviral activity against HCV replicon infected in human Huh7 cells after 8 to 24 hrs by Western blot analysis; conditions: Hepacivirus hominis
Hepatitis C virus [5] = assay: Antiviral activity against HCV replicon infected in human Huh7 cells assessed as reduction in NS5A level after 8 to 24 hrs by Western blot analysis; assay type: functional, organism-based; conditions: Hepacivirus hominis
Method in brief: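 After transfection with HCV replicon RNA, Huh7 cells were treated immediately for 8 or 24 h. Lysates were probed by western blot for NS5A and for unprocessed polyprotein.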

Hepatitis C virus [6] = assay: Antiviral activity against HCV replication defective replicon infected in human Huh7 cells after 2 to 8 hrs by bright-glo luciferase reporter gene assay; assay type: functional, organism-based; conditions: Hepacivirus hominis
Method in brief: (§3)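 Time course: Huh7 cells were transfected with HCV replicon RNA (wild-type subgenomic or replication-defective GND) and seeded in the presence of compound. Replication/translation signal was read at 2, 4, 8 and 24 h post transfection and compared with untreated cells at each time point.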

Hepatitis C virus [7] = assay: Antiviral activity against HCV sub-genomic replicon infected in human Huh7 cells at 10 uM added 24 hrs after viral infection and measured after 24 hrs by bright-glo luciferase reporter gene assay relative to control; assay type: functional, Hepacivirus hominis; method in brief: as §1
Hepatitis C virus [8] = assay: Antiviral activity against HCV replicon infected in human Huh7-J17 cells after 24 hrs by bright-glo luciferase reporter gene assay relative to control; assay type: functional, Hepacivirus hominis
[9] = Cytotoxicity against human Huh7-J20 cells infected with HCV JFH-1 after 72 hrs by WST-1 assay; assay type: cell-based
Method in brief: (§4)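 HCVcc (JFH-1 clone) inoculated onto Huh7-J20 cells for 3 h. Infected cells were then exposed for 72 h to a dose range starting at 30 µM with 1:3 serial dilutions. Viral replication was read after harvest, and cell viability was measured in parallel.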

Hepatitis C virus [10] = assay: Antiviral activity against HCV sub-genomic replicon infected in human Huh7-J20 cells after 24 hrs by bright-glo luciferase reporter gene assay; assay type: functional, organism-based; method in brief: as §2
Hepatitis C virus [11] = assay: Antiviral activity against HCV JFH-1 infected in human Huh7-J20 cells after 72 hrs by SEAP based assay; assay type: functional, organism-based, Hepacivirus hominis; conditions: JFH-1, Huh7-J20, 72 h; method in brief: as §4
Hepatitis C virus [12] = assay: Antiviral activity against HCV sub-genomic replicon infected in human Huh7 cells after 2 to 24 hrs by bright-glo luciferase reporter gene assay; assay type: functional, organism-based; conditions: Hepacivirus hominis; method in brief: as §3
[13] = tested on: Internal ribosome entry site (IRES); assay: Inhibition of HCV IRES transfected in human Huh7 cells assessed as inhibition of IRES-mediated translation after 24 hrs by dual luciferase reporter gene assay relative to control; assay type: cell-based; conditions: Hepacivirus hominis; dose or concentration not given here
Method in brief: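 Huh7 cells were co-transfected with a plasmid for firefly luciferase driven by the HCV IRES and a plasmid for Renilla luciferase under the TK promoter, used to normalise transfection efficiency. Cells were exposed to compound for 24 h, then assayed by dual luciferase.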

SMILES | Activity (Huh-7) | Activity (Hepatitis C virus [1]; Hepacivirus hominis) | Activity (Hepatitis C virus [2]) | further results
C#CCNC(=N)NCCCCCCNCCCCCCNC(=N)NCC#C | Non-Toxic | inactive | inactive | –
N=C(NCCCCCCCCNC(=N)NCc1ccccc1)NCc1ccccc1 | Non-Toxic | inactive | inactive | –
C=CCNC(=O)NC(=N)NCCCCN | Non-Toxic | inactive | inactive | –
C=CCNC(=O)NC(=N)NCCCCNC(=N)NC(=O)NCC=C | Non-Toxic | inactive | inactive | –
C=CCNC(=O)NC(=N)NCCCCNCCCNC(=N)NC(=O)NCC=C | Non-Toxic | inactive | inactive | –
C=CCNC(=O)NC(=N)NCCCN(C)CCCCN(C)CCCNC(=N)NC(=O)NCC=C | Non-Toxic | inactive | inactive | –
CO/C1=C\C(C)=C\[C@@H](C)[C@@H](O)[C@@H](C)C/C(C)=C/C=C/[C@H](OC)[C@@H]([C@@H](C)[C@@H](O)[C@H](C)[C@@]2(O)C[C@@H](O)[C@H](C)[C@@H](C(C)C)O2)OC1=O | – | – | Active | –
C=CCNC(=N)NCCCCCCCCNC(=N)NCC=C | Non-Toxic | inactive | inactive | –
C=CCNC(=N)NCCCCCCNCCCCCCNC(=N)NCC=C | Non-Toxic | inactive | inactive | –
C=CCNC(=O)NC(=N)NCCCCNC(=O)c1ccccc1 | Non-Toxic | inactive | inactive | –
C=CCNC(=O)NC(=N)NCCCNCCCCNCCCNC(=N)NC(=O)NCC=C | Non-Toxic | – | inactive | Activity (Hepatitis C virus [1]): 90%; Activity [3]: Non-Toxic; Activity (Hepatitis C virus [4]): Active; Activity (Hepatitis C virus [5]): Active; Activity (Hepatitis C virus [6]): Active; Activity (Hepatitis C virus [7]): 45%; Activity (Hepatitis C virus [8]): 45%; CC50 at 72 h [9]: 81.1 µM; Activity (Hepatitis C virus [10]; Hepacivirus hominis): Dose-dependent effect; pIC50 (Hepatitis C virus [10]; Huh7-J20, 24 h): 5.58; pIC50 (Hepatitis C virus [11]): 4.91; Activity (Hepatitis C virus [12]): Active; inhibition [13]: 40%
